Test results taken from ChEMBL document CHEMBL4480421 (Bioorg Med Chem, 2019).
pIC50: −log10 of the molar value. Converted amounts (≈) assume the structure as drawn.

What was measured:
[1] = Protein binding in human plasma; assay type: ADME, cell-free; details: read-out: PPB
[2] = Ratio of AUC in mouse to MIC90 of replicating Mycobacterium tuberculosis H37Rv after 4 days by Alamar blue assay
How it was run: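 Mouse plasma exposure (AUC_inf, µg*h/mL) divided by the MIC90 against replicating H37Rv from the aerobic MABA assay.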

Vero = assay: Cytotoxicity against African green monkey Vero cells after 72 hrs by MTS-PMS assay; assay type: cell-based; details: Chlorocebus sabaeus
[3] = test system: Mycobacterium tuberculosis; assay: Antitubercular activity against non-replicating Mycobacterium tuberculosis H37Rv after 10 days by LORA; assay type: functional; details: 240 h
How it was run: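 MIC90 against M. tuberculosis H37Rv under non-replicating conditions (LORA). Tested at the Institute for Tuberculosis Research, University of Illinois at Chicago.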

[4] = test system: Mycobacterium tuberculosis; assay: Antitubercular activity against replicating Mycobacterium tuberculosis H37Rv after 4 days by Alamar blue assay; assay type: functional; details: 96 h
How it was run: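 MIC90 against M. tuberculosis H37Rv under aerobic, replicating conditions (MABA). Tested at the Institute for Tuberculosis Research, University of Illinois at Chicago.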

Cytochrome P450 3A4 = Cytochrome P450 3A4 (Homo sapiens, UniProt P08684); assay: Inhibition of CYP3A4 (unknown origin); assay type: ADME
Chain of Cytochrome P450 3A4 (P08684 whole entry): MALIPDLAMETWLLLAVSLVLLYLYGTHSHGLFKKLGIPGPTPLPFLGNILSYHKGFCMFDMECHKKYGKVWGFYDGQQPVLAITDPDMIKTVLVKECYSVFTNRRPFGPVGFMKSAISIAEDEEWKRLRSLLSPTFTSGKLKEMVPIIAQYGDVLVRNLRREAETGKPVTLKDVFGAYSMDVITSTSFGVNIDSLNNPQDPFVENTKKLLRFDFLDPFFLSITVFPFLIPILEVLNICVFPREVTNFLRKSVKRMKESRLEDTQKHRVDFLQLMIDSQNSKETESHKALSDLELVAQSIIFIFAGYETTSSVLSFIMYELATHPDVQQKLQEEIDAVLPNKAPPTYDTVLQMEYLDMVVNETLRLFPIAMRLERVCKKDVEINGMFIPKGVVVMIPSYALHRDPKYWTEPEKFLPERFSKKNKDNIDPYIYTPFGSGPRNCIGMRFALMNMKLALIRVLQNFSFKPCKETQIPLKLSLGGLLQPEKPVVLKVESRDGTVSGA

| Compound | fraction unbound [1] | Ratio [2] | IC50 (Vero) [µg/mL] | MIC90 [3] [µg/mL] | MIC90 [4] [µg/mL] | pIC50 (Cytochrome P450 3A4) |
| --- | --- | --- | --- | --- | --- | --- |
| COc1cccc(C(c2cc3cc(Br)ccc3nc2OC)C(O)(CCN(C)C)c2cc(C)cnc2C)c1OC (racemic) | < 0.001 | 19.9 | > 10 |  |  |  |
| COc1cc(C(O)(CCN(C)C)C(c2cc3cc(Br)ccc3nc2OC)c2cccc(OC)c2F)c(OC)cn1 (racemic) | < 0.001 |  | > 10 |  |  |  |
| COc1cccc(C(c2cc3cc(Br)ccc3nc2OC)C(O)(CCN(C)C)c2cnc(C)cc2C)c1OC (racemic) | < 0.001 | 104 |  |  |  |  |
| COc1cccc(C(c2cc3cc(Br)ccc3nc2OC)C(O)(CCN(C)C)c2cccc(C)n2)c1F (racemic) | < 0.001 |  | > 10 |  |  |  |
| COc1cccc(C(c2cc3cc(Br)ccc3nc2OC)C(O)(CCN(C)C)c2cc(C)nc(C)c2)c1OC (racemic) |  |  |  | 0.07 (≈ 0.118 µM) | 0.04 (≈ 0.0673 µM) |  |
| COc1cccc(C(O)(CCN(C)C)C(c2cc3cc(Br)ccc3nc2OC)c2cccc3c2OCO3)n1 (racemic) | < 0.001 | 10.4 | > 10 |  |  |  |
| COc1nc2ccc(Br)cc2cc1C(c1cccc2c1OCO2)C(O)(CCN(C)C)c1cccnc1OC (racemic) | < 0.001 | 5.73 | > 10 |  |  | < 5.00 |
| COc1cccc(C(c2cc3cc(C#N)ccc3nc2OC)C(O)(CCN(C)C)c2cc(C)nc(C)c2)c1OC (racemic) | < 0.001 | 6.17 | > 10 |  |  |  |
| COc1nc2ccc(Br)cc2cc1C(c1cccc2c1OCO2)C(O)(CCN(C)C)c1cccnc1C (racemic) | < 0.001 |  | > 10 |  |  | < 5.00 |
| COc1cc(C(O)(CCN(C)C)C(c2cc3cc(Br)ccc3nc2OC)c2ccnc(OC)c2OC)cnc1OC (racemic) | < 0.001 | 71.3 | > 10 |  |  |  |
| COc1nc2ccc(Br)cc2cc1C(c1cccc(C)c1)C(O)(CCN(C)C)c1cccnc1OC (racemic) | < 0.001 | 19.3 | > 10 |  |  | < 5.00 |
| COc1nc2ccc(Br)cc2cc1C(c1cccc(C)c1)C(O)(CCN(C)C)c1cccnc1C (racemic) | < 0.001 |  | > 10 |  |  | < 5.00 |
| COc1cc(C(O)(CCN(C)C)C(c2cc3cc(Br)ccc3nc2OC)c2ccnc(OC)c2OC)c(OC)nc1OC (racemic) | < 0.001 |  | > 10 |  |  |  |
| CCc1cc(C(O)(CCN(C)C)C(c2cc3cc(C#N)ccc3nc2OC)c2cccc(OC)c2F)cc(CC)n1 (racemic) | < 0.001 |  | > 10 |  |  |  |
| COc1cccc(C(c2cc3cc(C#N)ccc3nc2OC)C(O)(CCN(C)C)c2cc(C)nc(C)c2)c1F (racemic) | < 0.001 |  | > 10 |  |  | < 5.00 |
| CCOc1cc(C(O)(CCN(C)C)C(c2cc(OC)nc(OC)c2)c2cc3cc(Br)ccc3nc2OC)cc(OC(C)C)n1 (racemic) | < 0.001 | 1650 | > 10 |  |  |  |
| CCc1cc(C(O)(CCN(C)C)C(c2cc3cc(Br)ccc3nc2OC)c2cccc(OC)c2F)cc(CC)n1 (racemic) | < 0.001 |  | > 10 |  |  |  |
| COc1nc2ccc(C#N)cc2cc1C(c1cccc(C)c1)C(O)(CCN(C)C)c1cccnc1OC (racemic) | < 0.001 | 2.25 | > 10 |  |  | < 5.00 |
| COc1cnc(OC)c(C(O)(CCN(C)C)C(c2cc3cc(Br)ccc3nc2OC)c2cccc(OC)c2F)c1 (racemic) | < 0.001 |  | > 10 |  |  |  |
| CCOc1cc(C(O)(CCN(C)C)C(c2cc3cc(Br)ccc3nc2OC)c2ccnc(OC)c2OC)cc(OC(C)C)n1 (racemic) | < 0.001 |  | > 10 |  |  |  |
| COc1cccc(C(c2cc3cc(Br)ccc3nc2OC)C(O)(CCN(C)C)c2ccc(C)nc2)c1F (racemic) | < 0.001 |  | > 10 |  |  | < 5.00 |
| COc1nc2ccc(C#N)cc2cc1C(c1cccc(F)c1)C(O)(CCN(C)C)c1cncc(C)c1 (racemic) | < 0.001 |  | > 10 |  |  |  |
| COc1nc2ccc(Br)cc2cc1[C@@H](c1ccccc1)[C@@](O)(CCN(C)C)c1cccc2ccccc12 [BEDAQUILINE] | < 0.001 |  | > 10 |  |  |  |
